Target: T1, Sodium/glucose cotransporter 2 (Homo sapiens, UniProt P31639)
T1 sequence (P31639 whole entry): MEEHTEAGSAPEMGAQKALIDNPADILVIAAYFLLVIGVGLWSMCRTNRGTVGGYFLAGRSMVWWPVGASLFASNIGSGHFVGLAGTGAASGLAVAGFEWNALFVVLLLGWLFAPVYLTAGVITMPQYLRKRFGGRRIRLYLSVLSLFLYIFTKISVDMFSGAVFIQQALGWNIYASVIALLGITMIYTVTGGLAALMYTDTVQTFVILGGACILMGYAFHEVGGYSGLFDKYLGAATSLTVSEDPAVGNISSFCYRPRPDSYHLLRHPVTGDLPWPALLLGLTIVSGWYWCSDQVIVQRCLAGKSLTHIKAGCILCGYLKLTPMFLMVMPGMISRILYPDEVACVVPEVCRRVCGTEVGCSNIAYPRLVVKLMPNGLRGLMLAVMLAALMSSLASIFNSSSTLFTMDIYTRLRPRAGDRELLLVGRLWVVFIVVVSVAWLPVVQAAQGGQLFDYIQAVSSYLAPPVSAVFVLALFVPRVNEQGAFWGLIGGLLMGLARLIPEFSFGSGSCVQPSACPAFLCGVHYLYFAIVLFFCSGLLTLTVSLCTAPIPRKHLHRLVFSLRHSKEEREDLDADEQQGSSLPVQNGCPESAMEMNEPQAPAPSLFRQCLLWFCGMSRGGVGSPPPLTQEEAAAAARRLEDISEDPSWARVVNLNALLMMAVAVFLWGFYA
Assay: Inhibition of human SGLT2 expressed in CHO cells assessed as [14C]-alpha-methyl-D-glucopyranoside uptake after 2 hrs by liquid scintillation counter
Format: cell-based
How it was run: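 hSGLT2 cDNA from adult kidney, stably transfected into CHO cells. They were pretreated 10 min at 37 °C in choline-chloride buffer (pH 7.4), then taken up 2 h at 37 °C in NaCl buffer with 1 mM unlabeled AMG plus ¹⁴C-AMG (8 uM) and inhibitor or DMSO. Two washes in buffer containing 10 mM AMG. IC₅₀ by nonlinear regression.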

| Structure (SMILES) | IC50 [µM] |
| --- | --- |
| C=CCOCc1cc(Cl)c(Cc2ncc(-c3ccco3)s2)cc1[C@@H]1O[C@H](CO)[C@@H](O)[C@H](O)[C@H]1O | 0.0175 |
| COc1cc(Cl)c(Cc2ncc(-c3ccco3)s2)cc1[C@@H]1O[C@H](CO)[C@@H](O)[C@H](O)[C@H]1O | 0.00215 |
| COc1cc(Cl)c(Cc2ncc(-c3cccs3)s2)cc1[C@@H]1O[C@H](CO)[C@@H](O)[C@H](O)[C@H]1O | 0.00159 |
| CCOc1cc(Cl)c(Cc2ncc(-c3ccsc3)s2)cc1[C@@H]1O[C@H](CO)[C@@H](O)[C@H](O)[C@H]1O | 0.00118 |
| CCCOc1cc(Cl)c(Cc2ncc(-c3ccco3)s2)cc1[C@@H]1O[C@H](CO)[C@@H](O)[C@H](O)[C@H]1O | 0.0216 |
| C#CCOc1cc(Cl)c(Cc2ncc(-c3ccco3)s2)cc1[C@@H]1O[C@H](CO)[C@@H](O)[C@H](O)[C@H]1O | 0.00223 |
| C=CCCOc1cc(Cl)c(Cc2ncc(-c3ccco3)s2)cc1[C@@H]1O[C@H](CO)[C@@H](O)[C@H](O)[C@H]1O | 0.0328 |
| CN(C)CCOc1cc(Cl)c(Cc2ncc(-c3ccco3)s2)cc1[C@@H]1O[C@H](CO)[C@@H](O)[C@H](O)[C@H]1O | 0.713 |
| OCc1cc(Cl)c(Cc2ncc(-c3ccco3)s2)cc1[C@@H]1O[C@H](CO)[C@@H](O)[C@H](O)[C@H]1O | 0.00581 |
| OCc1cc(Cl)c(Cc2ncc(-c3ccoc3)s2)cc1[C@@H]1O[C@H](CO)[C@@H](O)[C@H](O)[C@H]1O | 0.0205 |
| OCc1cc(Cl)c(Cc2ncc(-c3cccs3)s2)cc1[C@@H]1O[C@H](CO)[C@@H](O)[C@H](O)[C@H]1O | 0.00588 |
| OCc1cc(Cl)c(Cc2ncc(-c3ccsc3)s2)cc1[C@@H]1O[C@H](CO)[C@@H](O)[C@H](O)[C@H]1O | 0.00223 |
| C=CCOCc1cc(Cl)c(Cc2ncc(-c3ccoc3)s2)cc1[C@@H]1O[C@H](CO)[C@@H](O)[C@H](O)[C@H]1O | 0.0387 |
| C=CCOCc1cc(Cl)c(Cc2ncc(-c3cccs3)s2)cc1[C@@H]1O[C@H](CO)[C@@H](O)[C@H](O)[C@H]1O | 0.0162 |
| C=CCOCc1cc(Cl)c(Cc2ncc(-c3ccsc3)s2)cc1[C@@H]1O[C@H](CO)[C@@H](O)[C@H](O)[C@H]1O | 0.01 |
| OC[C@H]1O[C@@H](c2cc(Cc3ncc(-c4ccc(F)cc4)s3)c(Cl)cc2F)[C@H](O)[C@@H](O)[C@@H]1O | 0.0274 |
| OC[C@H]1O[C@@H](c2cc(Cc3ncc(-c4ccco4)s3)c(Cl)cc2Cl)[C@H](O)[C@@H](O)[C@@H]1O | 0.00224 |

Reference: ChEMBL document CHEMBL1781928, “Thiazolylmethyl ortho-substituted phenyl glucoside library as novel C-aryl glucoside SGLT2 inhibitors” (Eur J Med Chem, 2011)
